In assay [1] the target is Human immunodeficiency virus type 1 reverse transcriptase (Human immunodeficiency virus 1, UniProt Q72547). The experiment in a line: The quantity of compound required to reduce WT Reverse transcriptase activity by 50%. In a few lines: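 RNA-dependent DNA polymerase activity of purified heterodimer RT (0.015 mg/mL) at various inhibitor concentrations; 25 mM Tris pH 8.0, 75 mM KCl, 8 mM MgCl₂, 2 mM DTT, 0.1 mg/mL BSA, CHAPS, poly(rC)-oligo(dG) template-primer, 0.01 mM dGTP with [α-³⁵S]-dGTP tracer; 30 min at 37 °C; radiolabel incorporation read.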

Assay [2] has as its target Human immunodeficiency virus type 1 reverse transcriptase (Human immunodeficiency virus 1) (UniProt Q72547). The experiment in a line: Inhibition of HIV-1 (wild type) reverse transcriptase at 10 uMol. Particulars: 10 uM. In outline: (§1)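 Purified heterodimer RT (0.015 mg/mL) incubated with or without inhibitor (10 μM) in 25 mM Tris pH 8.0, 75 mM KCl, 8 mM MgCl₂, 2 mM DTT, 0.1 mg/mL BSA, CHAPS, 0.1 units poly(rC)-oligo(dG), 0.01 mM dGTP plus [α-³⁵S]-dGTP; 30 min, 37 °C. Nucleotide incorporation expressed relative to no-inhibitor control.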

Assay [3] has as its system CEM-SS. The experiment in a line: In vitro 50% cellular protection of CEM-SS cells from HIV-1 induced cytopathicity. The assay is classed as functional, cell-based. Particulars: Homo sapiens. In general terms: Damage to the host cells serves as the signal in cytopathic effect assays.
Assay [4] concerns the target Human immunodeficiency virus type 1 reverse transcriptase (Human immunodeficiency virus 1) (UniProt Q72547). The experiment in a line: Compound is evaluated for the percentage of inhibition of HIV-1 WT Reverse transcriptase at 10 uM drug concentration. In outline: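 Purified heterodimer HIV-1 WT RT (0.015 mg/mL), RNA-dependent DNA polymerase assay; poly(rC)-oligo(dG) template-primer (0.1 units), 0.01 mM dGTP plus [α-³⁵S]-dGTP, in 25 mM Tris pH 8.0, 75 mM KCl, 8 mM MgCl₂, 2 mM DTT, 0.1 mg/mL BSA, CHAPS; 30 min, 37 °C. Nucleotide incorporation relative to no-inhibitor control gives % inhibition.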

For assay [5] the target is unchanged. The experiment in a line: Compound is evaluated for the percent inhibition of HIV-1 WT Reverse transcriptase at 10 uM drug concentration. In outline: as §1

Consider `Cc1cccc2c1nc(-c1c(F)cccc1F)n2Cc1c(F)cccc1F`, for which the IC50 (usually the midpoint of a concentration-inhibition curve) in assay [1] worked out at 200 nM. Further, the inhibition (as a rule, the percentage by which the read-out fell short of the control) in assay [2] turned out to be 92%. For the same molecule, the EC50 (as a rule, the concentration at which the effect is half-maximal) in assay [3] stood at 440 nM.
In assay [2], `Cc1cccc2c1ncn2Cc1c(F)cccc1F` came in with an inhibition of 40%.
With `Cc1cccc2c1nc(-c1c(F)cccc1F)n2Cc1cccnc1`, the inhibition in assay [2] was 43%.
The same measure, in the same setting: the same measure for `Fc1cccc(F)c1COCc1nc2ccccc2n1Cc1c(F)cccc1F`: 7%.
Regarding `Cc1cccc2c1nc(-c1c(F)cccc1F)n2Cc1ccccc1`, it took 1600 nM to reach half-maximal inhibition in assay [1] (IC50). In assay [2], this molecule showed an inhibition of 87%. Moreover, in assay [3], the concentration giving a half-maximal response (EC50) is 750 nM.
On to `Cc1cccc2c1nc(-c1c(F)cccc1F)n2Cc1c(Cl)cccc1Cl`, for which the inhibition in assay [2] worked out at 58%. The 50% effective concentration (EC50) in assay [3] is 3160 nM.
The like results for `Cc1cccc2c1nc(-c1ccncc1)n2Cc1c(F)cccc1F` were, in that order, 70% and 3500 nM.
Consider `Cc1cccc2c1nc(-c1c(F)cccc1F)n2Cc1c(F)c(F)c(F)c(F)c1F`, for which, in assay [2], the inhibition worked out at 36%.
The molecule `O=C(c1c(F)cccc1F)n1c(-c2c(F)cccc2F)nc2ccccc21` gave an inhibition in assay [2] of 8%.
Take `O=S(=O)(c1ccccc1)n1c(-c2c(F)cccc2F)nc2ccccc21`: the inhibition in assay [2] turned out to be 52%.
For the molecule `Cc1cccc2c1nc(-c1cccnc1)n2Cc1c(F)cccc1F`, the inhibition in assay [2] turned out to be 35%. For the same molecule, it took 31600 nM to reach a half-maximal effect in assay [3] (EC50).
Turning to `Cc1cccc2c1nc(-c1ccc3ccccc3c1)n2Cc1c(F)cccc1F`, in assay [2], the inhibition stood at 8%.
In assay [1], `Fc1cccc(F)c1-c1nc2ccccc2n1Cc1ccccc1` showed an IC50 of 18600 nM. In assay [2], this molecule registered an inhibition of 71%. Besides, the EC50 in assay [3] was over 32000 nM.
In assay [2], `Cc1cccc2c1nc(C=O)n2Cc1c(F)cccc1F` had an inhibition of 59%.
`Cc1ccccc1-c1nc2ccccc2n1Cc1c(F)cccc1F` registered an inhibition in assay [2] of 71%.
In assay [2], `Cc1nc2ccccc2n1Cc1c(F)cccc1F` yielded an inhibition of 22%.
With `Cc1cccc2c1nc(CO)n2Cc1c(F)cccc1F`, the inhibition in assay [2] is 12%.
Consider `Cc1cccc2c1nc(-c1c(F)cccc1F)n2S(=O)(=O)c1ccccc1`, for which, in assay [2], the inhibition was determined as 39%.
On to `Fc1cccc(F)c1Cn1c(-c2c(F)cccc2F)nc2ccccc21`, for which, in assay [1], half-maximal inhibition (IC50) required 110 nM. The same molecule returned an inhibition in assay [2] of 93%. Also, the half-maximal effective concentration (EC50) in assay [3] was 1700 nM.
With `Fc1cccc(F)c1C1SCc2nc3ccccc3n21` (centres undefined) [THIAZOLOBENZIMIDAZOLE], in assay [1], the IC50 worked out at 500 nM. This molecule also displayed an EC50 in assay [3] of 520 nM. In addition, the inhibition in assay [4] amounted to 84%.
`Cc1cccc2c1nc(-c1cccc3ccccc13)n2Cc1c(F)cccc1F` showed an inhibition in assay [2] of 2%.
In the case of `Cc1cccc2c1nc(-c1ccc(C#N)cc1)n2Cc1c(F)cccc1F`, the inhibition in assay [2] worked out at 26%.
Same read-out and setting: the same measure for `Cc1cccc2c1nc(C(C)C)n2Cc1c(F)cccc1F`: 53%.
As to `Fc1cccc(F)c1Cn1c(-c2ccccc2)nc2ccccc21`, in assay [5], the inhibition was found to be 77%. This molecule had a half-maximal inhibitory concentration (IC50) in assay [1] of 16000 nM. Further, a half-maximal effect in assay [3] (EC50) was put at 6060 nM.

For the origin of these results see ChEMBL document CHEMBL1130403, “Synthesis and biological activity of novel nonnucleoside inhibitors of HIV-1 reverse transcriptase. 2-Aryl-substituted benzimidazoles” (J Med Chem, 1997).
